Experiment [1] concerns the target T1, Cannabinoid receptor 2 (Homo sapiens, UniProt P34972). The experiment in a line: Agonist activity at human CB2 receptor expressed in SF9 cells assessed as inhibition of CP-55940-stimulated GTP binding. The method, boiled down:
(§1)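 Sf9 membranes co-expressing hCB1 or hCB2 with Gαi3 (Bmax 1.7 pmol/ml). Europium-GTP (10 nM) binding in 50 mM Hepes, 0.1% BSA, 10 mM MgCl2, 150 mM NaCl, GDP, 0.0005% saponin, 1% DMSO. Compound tested from 0.01 nM upward. Incubated 45 min at room temperature, then filtered and washed; fluorescence read at 615 nm. 3 micromolar CP55940 defines 100% efficacy.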

Experiment [2] addresses T1, Cannabinoid receptor 2. The experiment in a line: Agonist activity at human CB2 receptor expressed in SF9 cells assessed as inhibition of CP-55940-stimulated GTP binding relative to control. The method, boiled down: (§2)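 Sf9 insect-cell membranes co-expressing hCB1 or hCB2 with Gαi3 (Bmax 1.7 pmol/ml). Compound added in 50 mM Hepes/0.1% BSA to buffer with 10 mM MgCl2, 150 mM NaCl, GDP, 10 nM GTP-Europium and 0.0005% saponin. Final DMSO was 1%. Incubated 45 min at room temperature, then filtered, washed and read by fluorescence at 615 nm. 3 µM CP55940 set 100% efficacy. Logistic fit, n = 2–20.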

Experiment [3] has as its target T2, Cannabinoid receptor 1 (Homo sapiens, UniProt P21554). The experiment in a line: Agonist activity at human CB1 receptor expressed in SF9 cells assessed as inhibition of CP-55940-stimulated GTP binding. The method, boiled down: as §1
In experiment [4] the target is T2, Cannabinoid receptor 1. The experiment in a line: Agonist activity at human CB1 receptor expressed in SF9 cells assessed as inhibition of CP-55940-stimulated GTP binding relative to control. The method, boiled down: as §2
Experiment [5] has as its target T1, Cannabinoid receptor 2. The experiment in a line: Agonist activity at human CB2 receptor expressed in CHO cells assessed as suppression of forskolin-stimulated cAMP accumulation. The class given is functional, cell-based. The method, boiled down:
(§3)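 Forskolin-induced cAMP measured in CHO cells expressing human CB1 or CB2. EC50 from a logistic fit of the concentration–response curve. Emax taken as the maximum of the dose–response. Means of n = 2–20 independent measurements.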

For experiment [6], the target named is T1, Cannabinoid receptor 2. The experiment in a line: Agonist activity at human CB2 receptor expressed in CHO cells assessed as suppression of forskolin-stimulated cAMP accumulation relative to control. The class given is functional, cell-based. The method, boiled down:
(§4)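 CHO cells expressing human CB1 or CB2. Read-out was suppression of forskolin-induced cAMP production in whole cells. Emax was taken as the maximum of the dose–response curve. Values are means of n = 2–20 independent measurements, derived by logistic fit.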
In general terms: Cyclic AMP is a second messenger, typically raised through Gs and lowered through Gi signalling.

The target in experiment [7] is T2, Cannabinoid receptor 1. The experiment in a line: Agonist activity at human CB1 receptor expressed in CHO cells assessed as suppression of forskolin-stimulated cAMP accumulation. The class given is functional, cell-based. The method, boiled down:
as §3

Experiment [8] deals with T2, Cannabinoid receptor 1. The experiment in a line: Agonist activity at human CB1 expressed in CHO cells receptor assessed as suppression of forskolin-stimulated cAMP accumulation relative to control. The class given is functional, cell-based. The method, boiled down:
as §4

A further experiment is filed under the species Homo sapiens. The experiment in a line: Selectivity for human CB2 receptor over human CB1 receptor.

T2 sequence (P21554 whole entry): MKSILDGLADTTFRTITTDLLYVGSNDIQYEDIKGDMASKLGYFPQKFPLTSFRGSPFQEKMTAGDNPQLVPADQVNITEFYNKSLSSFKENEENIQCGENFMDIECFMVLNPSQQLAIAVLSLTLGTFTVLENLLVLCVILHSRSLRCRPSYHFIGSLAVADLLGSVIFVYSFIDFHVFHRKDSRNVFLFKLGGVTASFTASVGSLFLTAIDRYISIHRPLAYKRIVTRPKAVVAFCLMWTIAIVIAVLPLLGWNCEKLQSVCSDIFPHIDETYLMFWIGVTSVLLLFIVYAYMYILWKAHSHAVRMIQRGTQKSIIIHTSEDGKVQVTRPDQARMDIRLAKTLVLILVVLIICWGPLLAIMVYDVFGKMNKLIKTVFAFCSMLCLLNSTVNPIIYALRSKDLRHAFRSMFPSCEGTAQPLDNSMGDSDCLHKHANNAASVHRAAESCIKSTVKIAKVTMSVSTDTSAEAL
T1 sequence (P34972 whole entry): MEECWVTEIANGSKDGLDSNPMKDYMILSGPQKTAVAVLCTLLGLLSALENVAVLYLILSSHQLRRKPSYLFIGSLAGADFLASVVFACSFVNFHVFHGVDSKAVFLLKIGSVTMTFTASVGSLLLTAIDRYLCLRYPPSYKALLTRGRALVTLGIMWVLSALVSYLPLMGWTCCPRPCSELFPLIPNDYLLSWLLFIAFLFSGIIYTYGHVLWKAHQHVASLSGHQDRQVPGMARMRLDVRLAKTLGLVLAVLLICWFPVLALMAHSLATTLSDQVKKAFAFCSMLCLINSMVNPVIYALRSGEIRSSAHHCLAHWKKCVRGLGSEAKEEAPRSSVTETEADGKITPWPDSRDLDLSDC

Regarding `CC(C)(C(=O)Nc1cnc2ccccc2c1)S(=O)(=O)c1ccc(C(F)(F)F)cc1`, the EC50 on Cannabinoid receptor 2 [1] was determined as 96 nM; on Cannabinoid receptor 1 [3], 710 nM; at Cannabinoid receptor 2 [5] it was 8 nM; on Cannabinoid receptor 1 [7], 82 nM. The Emax at Cannabinoid receptor 2 [2] came out at 88%; at Cannabinoid receptor 1 [4], 86%; on Cannabinoid receptor 2 [6] it was 96%; at Cannabinoid receptor 1 [8], 93%. The Selectivity ratio in the experiment listed under Homo sapiens turned out to be 10.

In general, EC50 refers to the concentration that produces a half-maximal response. In general, Emax refers to the greatest response seen or fitted, relative to the assay's reference.
